According to ChEMBL document CHEMBL1154186, “Synthesis, kinase inhibitory potencies, and in vitro antiproliferative evaluation of new Pim kinase inhibitors” (J Med Chem, 2009):

How the values were obtained:
[1] = target: RAC-alpha serine/threonine-protein kinase (Homo sapiens) (UniProt P31749); experiment: Inhibition of PKBalpha assessed as residual enzyme activity at 10 uM relative to untreated control
Procedure, shortened: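 Radiometric filter-binding assay at 21 °C for 30 min. Mix: 50 mM Tris/HCl pH 7.5, 0.1 mM EGTA, 0.1% 2-mercaptoethanol, 10 mM Mg acetate and [γ-33P]ATP (800 cpm/pmol) at 5 µM. Stopped with orthophosphoric acid and spotted on P81. Compound at 10 µM; activity given as % remaining versus no-inhibitor control, duplicates. Kinases human full-length unless noted.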

[2] = target: Tyrosine-protein kinase CSK (Homo sapiens) (UniProt P41240); experiment: Inhibition of CSK assessed as residual enzyme activity at 10 uM relative to untreated control
Sequence of Tyrosine-protein kinase CSK (Homo sapiens) (P41240 2-450 limits assumed): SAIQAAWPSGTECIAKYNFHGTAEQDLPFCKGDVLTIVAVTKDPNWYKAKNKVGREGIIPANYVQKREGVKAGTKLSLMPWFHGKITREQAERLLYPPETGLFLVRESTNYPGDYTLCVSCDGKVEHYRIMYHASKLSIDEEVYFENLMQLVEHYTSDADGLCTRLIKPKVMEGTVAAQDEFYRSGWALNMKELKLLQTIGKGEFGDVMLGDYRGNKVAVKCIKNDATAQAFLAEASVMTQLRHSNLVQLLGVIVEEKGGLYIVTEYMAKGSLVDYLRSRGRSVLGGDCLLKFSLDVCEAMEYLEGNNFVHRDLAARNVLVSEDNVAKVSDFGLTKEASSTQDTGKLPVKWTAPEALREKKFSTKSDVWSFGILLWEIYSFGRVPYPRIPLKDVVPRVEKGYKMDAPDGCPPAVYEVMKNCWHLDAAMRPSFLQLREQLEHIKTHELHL
Procedure, shortened: (§1)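 Kinases of human origin, except CK1δ, which is rat. Run in 50 mM Tris/HCl pH 7.5, 0.1 mM EGTA, 0.1% 2-mercaptoethanol and 10 mM Mg acetate, with [γ-33P]ATP at 20 µM, 30 min at 21 °C. Acid-stopped and captured on P81 filters. Compound tested at 10 µM; residual % of uninhibited control, duplicate determinations.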

[3] = target: Mitogen-activated protein kinase 9 (Homo sapiens) (UniProt P45984); experiment: Inhibition of JNK2 assessed as residual enzyme activity at 10 uM relative to untreated control; procedure, shortened: as §1
Sequence of Mitogen-activated protein kinase 9 (Homo sapiens) (P45984 whole entry, looked up): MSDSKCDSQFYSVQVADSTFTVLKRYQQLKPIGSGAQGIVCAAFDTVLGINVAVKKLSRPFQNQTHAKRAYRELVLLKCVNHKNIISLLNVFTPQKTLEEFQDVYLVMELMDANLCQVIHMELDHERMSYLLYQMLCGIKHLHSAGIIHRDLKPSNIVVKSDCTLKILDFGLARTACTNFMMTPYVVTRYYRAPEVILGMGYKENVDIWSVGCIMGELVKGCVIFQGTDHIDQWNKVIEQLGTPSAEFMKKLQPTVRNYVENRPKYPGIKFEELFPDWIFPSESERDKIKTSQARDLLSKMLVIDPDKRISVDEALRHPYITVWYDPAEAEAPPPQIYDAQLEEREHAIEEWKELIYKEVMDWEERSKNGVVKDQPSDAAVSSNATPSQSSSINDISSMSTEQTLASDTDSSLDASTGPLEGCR

[4] = target: T1, Mitogen-activated protein kinase 12 (Homo sapiens) (UniProt P53778); experiment: Inhibition of p38-gamma assessed as residual enzyme activity at 10 uM relative to untreated control
T1 sequence (whole entry): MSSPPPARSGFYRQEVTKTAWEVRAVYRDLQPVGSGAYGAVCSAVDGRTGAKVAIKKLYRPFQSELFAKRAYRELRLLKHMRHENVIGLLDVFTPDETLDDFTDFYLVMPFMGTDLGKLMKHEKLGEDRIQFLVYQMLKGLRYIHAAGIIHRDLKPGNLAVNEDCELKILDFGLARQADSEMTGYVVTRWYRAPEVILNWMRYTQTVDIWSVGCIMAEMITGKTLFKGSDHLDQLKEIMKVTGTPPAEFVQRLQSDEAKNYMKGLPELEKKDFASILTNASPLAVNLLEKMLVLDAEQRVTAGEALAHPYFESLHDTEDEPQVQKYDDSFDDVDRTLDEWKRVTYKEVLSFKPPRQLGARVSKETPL
Procedure, shortened: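 p38γ and p38δ MAPK run at 5 µM [γ-33P]ATP, and p38α at 50 µM, each with 10 mM Mg acetate. Buffer 50 mM Tris/HCl pH 7.5, 0.1 mM EGTA, 0.1% 2-mercaptoethanol. 10 µM compound, 30 min at 21 °C. P81 filter capture. Residual activity relative to control, duplicates.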

[5] = target: T2, Serine/threonine-protein kinase D1 (Homo sapiens) (UniProt Q15139); experiment: Inhibition of PKD1 assessed as residual enzyme activity at 10 uM relative to untreated control
T2 sequence (whole entry): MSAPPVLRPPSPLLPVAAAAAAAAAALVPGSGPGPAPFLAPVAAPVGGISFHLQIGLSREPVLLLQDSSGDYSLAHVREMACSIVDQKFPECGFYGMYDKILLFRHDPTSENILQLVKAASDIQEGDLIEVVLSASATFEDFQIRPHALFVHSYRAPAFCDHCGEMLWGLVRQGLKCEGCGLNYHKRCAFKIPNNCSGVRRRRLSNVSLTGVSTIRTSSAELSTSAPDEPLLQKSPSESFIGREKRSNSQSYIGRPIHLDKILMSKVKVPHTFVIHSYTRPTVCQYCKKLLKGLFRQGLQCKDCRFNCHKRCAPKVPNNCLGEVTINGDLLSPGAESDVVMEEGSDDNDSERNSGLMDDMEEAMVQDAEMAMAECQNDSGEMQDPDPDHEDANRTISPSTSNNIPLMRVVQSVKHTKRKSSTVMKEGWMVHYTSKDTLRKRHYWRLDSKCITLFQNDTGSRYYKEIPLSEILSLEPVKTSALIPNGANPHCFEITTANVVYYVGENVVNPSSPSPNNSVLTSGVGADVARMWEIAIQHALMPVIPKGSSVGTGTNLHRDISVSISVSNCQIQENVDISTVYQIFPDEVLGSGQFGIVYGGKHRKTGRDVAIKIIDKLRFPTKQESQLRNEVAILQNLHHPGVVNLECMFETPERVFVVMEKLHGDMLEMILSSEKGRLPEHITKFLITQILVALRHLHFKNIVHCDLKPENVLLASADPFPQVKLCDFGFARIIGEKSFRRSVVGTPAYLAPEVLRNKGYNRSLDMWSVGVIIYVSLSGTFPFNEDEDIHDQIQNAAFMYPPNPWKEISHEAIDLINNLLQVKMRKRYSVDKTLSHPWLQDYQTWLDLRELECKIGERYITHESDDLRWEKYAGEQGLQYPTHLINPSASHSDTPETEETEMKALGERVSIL

[6] = target: Ribosomal protein S6 kinase alpha-5 (Homo sapiens) (UniProt O75582); experiment: Inhibition of MSK1 assessed as residual enzyme activity at 10 uM relative to untreated control
Sequence of Ribosomal protein S6 kinase alpha-5 (Homo sapiens) (O75582 whole entry, looked up): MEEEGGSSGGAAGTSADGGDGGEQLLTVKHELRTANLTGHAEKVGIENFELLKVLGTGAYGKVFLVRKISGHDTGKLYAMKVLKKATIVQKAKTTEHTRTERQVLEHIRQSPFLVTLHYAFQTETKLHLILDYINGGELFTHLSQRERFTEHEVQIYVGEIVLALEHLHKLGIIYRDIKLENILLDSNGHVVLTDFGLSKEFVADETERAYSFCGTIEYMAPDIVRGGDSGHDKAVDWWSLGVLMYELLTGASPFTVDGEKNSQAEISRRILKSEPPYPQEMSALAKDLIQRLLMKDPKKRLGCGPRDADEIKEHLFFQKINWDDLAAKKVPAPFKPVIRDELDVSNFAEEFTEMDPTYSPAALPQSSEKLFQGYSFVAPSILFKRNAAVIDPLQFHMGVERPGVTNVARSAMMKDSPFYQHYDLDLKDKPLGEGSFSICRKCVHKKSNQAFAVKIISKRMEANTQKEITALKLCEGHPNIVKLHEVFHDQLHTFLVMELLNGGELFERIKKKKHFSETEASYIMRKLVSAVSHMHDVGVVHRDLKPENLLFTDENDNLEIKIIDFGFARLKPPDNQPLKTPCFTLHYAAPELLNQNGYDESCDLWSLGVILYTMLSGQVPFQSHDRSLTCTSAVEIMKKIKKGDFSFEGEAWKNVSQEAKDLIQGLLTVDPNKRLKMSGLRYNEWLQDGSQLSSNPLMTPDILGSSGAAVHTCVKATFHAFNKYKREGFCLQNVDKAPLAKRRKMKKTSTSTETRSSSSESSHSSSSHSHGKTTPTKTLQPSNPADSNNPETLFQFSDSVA

[7] = target: Proto-oncogene tyrosine-protein kinase Src (Homo sapiens) (UniProt P12931); experiment: Inhibition of Src assessed as residual enzyme activity at 10 uM relative to untreated control
Sequence of Proto-oncogene tyrosine-protein kinase Src (Homo sapiens) (P12931 2-536 limits assumed): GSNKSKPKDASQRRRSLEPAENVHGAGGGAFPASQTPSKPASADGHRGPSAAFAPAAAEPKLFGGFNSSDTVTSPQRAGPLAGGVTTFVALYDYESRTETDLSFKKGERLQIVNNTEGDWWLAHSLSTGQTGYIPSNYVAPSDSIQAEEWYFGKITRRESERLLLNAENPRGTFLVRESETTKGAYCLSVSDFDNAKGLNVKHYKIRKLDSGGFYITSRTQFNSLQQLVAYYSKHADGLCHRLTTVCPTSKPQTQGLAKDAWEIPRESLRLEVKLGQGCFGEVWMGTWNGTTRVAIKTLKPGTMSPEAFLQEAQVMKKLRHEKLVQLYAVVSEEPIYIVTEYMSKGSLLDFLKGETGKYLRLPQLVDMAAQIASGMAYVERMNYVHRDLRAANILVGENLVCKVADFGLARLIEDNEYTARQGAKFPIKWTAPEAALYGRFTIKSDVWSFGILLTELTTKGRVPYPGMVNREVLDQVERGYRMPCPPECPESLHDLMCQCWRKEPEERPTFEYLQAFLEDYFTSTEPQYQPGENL

[8] = target: Mitogen-activated protein kinase 8 (Homo sapiens) (UniProt P45983); experiment: Inhibition of JNK1 assessed as residual enzyme activity at 10 uM relative to untreated control; procedure, shortened: as §1
Sequence of Mitogen-activated protein kinase 8 (Homo sapiens) (P45983 whole entry): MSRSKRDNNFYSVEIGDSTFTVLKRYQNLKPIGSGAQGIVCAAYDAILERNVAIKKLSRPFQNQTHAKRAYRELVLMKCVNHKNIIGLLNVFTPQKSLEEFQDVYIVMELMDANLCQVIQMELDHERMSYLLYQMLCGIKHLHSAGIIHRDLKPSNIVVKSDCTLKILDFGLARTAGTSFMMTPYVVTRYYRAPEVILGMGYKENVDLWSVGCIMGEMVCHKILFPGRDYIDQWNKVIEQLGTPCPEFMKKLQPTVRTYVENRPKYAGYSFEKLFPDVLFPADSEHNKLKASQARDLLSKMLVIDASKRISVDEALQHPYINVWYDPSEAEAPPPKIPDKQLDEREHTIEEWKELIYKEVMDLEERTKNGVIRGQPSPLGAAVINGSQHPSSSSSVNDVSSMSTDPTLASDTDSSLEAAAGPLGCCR

[9] = target: T3, Eukaryotic elongation factor 2 kinase (Homo sapiens) (UniProt O00418); experiment: Inhibition of EF2K assessed as residual enzyme activity at 10 uM relative to untreated control
T3 sequence (whole entry): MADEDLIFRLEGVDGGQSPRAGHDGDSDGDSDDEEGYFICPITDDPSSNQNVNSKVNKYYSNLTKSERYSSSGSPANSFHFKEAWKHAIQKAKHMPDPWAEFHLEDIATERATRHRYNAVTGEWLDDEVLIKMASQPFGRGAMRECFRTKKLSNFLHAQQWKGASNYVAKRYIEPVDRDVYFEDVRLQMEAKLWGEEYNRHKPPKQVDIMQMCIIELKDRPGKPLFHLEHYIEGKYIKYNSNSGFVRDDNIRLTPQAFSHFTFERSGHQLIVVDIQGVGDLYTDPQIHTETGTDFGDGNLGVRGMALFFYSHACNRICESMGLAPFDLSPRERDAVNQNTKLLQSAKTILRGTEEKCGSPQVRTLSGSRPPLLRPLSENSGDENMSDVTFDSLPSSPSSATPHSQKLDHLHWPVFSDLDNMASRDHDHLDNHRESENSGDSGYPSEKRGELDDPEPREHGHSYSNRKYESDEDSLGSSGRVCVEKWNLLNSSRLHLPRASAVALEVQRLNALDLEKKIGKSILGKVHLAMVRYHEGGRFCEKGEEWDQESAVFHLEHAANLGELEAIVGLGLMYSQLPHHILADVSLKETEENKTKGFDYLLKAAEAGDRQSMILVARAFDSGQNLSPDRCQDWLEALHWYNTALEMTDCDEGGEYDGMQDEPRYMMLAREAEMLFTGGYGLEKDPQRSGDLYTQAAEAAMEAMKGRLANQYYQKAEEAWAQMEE

Sequence of RAC-alpha serine/threonine-protein kinase (Homo sapiens) (P31749 whole entry): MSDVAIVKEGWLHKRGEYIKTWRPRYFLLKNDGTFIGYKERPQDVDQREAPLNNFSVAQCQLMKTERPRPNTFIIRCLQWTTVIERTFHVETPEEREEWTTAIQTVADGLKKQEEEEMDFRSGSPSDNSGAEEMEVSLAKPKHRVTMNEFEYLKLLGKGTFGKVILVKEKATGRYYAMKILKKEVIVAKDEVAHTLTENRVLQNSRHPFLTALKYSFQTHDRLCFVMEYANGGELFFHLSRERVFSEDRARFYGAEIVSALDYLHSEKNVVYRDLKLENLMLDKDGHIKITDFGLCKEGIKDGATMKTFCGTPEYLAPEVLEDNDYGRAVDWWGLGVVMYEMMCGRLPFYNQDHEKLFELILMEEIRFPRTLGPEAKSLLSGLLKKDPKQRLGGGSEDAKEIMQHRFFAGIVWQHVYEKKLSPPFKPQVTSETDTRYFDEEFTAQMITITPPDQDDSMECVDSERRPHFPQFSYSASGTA

c1ccc2c(c1)[nH]c1c2ccc2cc[nH]c21
Activity [1]: 120% | Activity [2]: 98% | Activity [3]: 118% | Activity [4]: 111% | Activity [5]: 83% | Activity [6]: 90% | Activity [7]: 98% | Activity [8]: 102% | Activity [9]: 101%

O=Cc1c[nH]c2c1ccc1c3ccccc3[nH]c12
Activity [1]: 96% | Activity [2]: 74% | Activity [3]: 128% | Activity [4]: 74% | Activity [5]: 28% | Activity [6]: 71% | Activity [7]: 85% | Activity [8]: 102% | Activity [9]: 90%

O=Cc1c[nH]c2ccc3c4ccccc4[nH]c3c12
Activity [1]: 112% | Activity [2]: 87% | Activity [3]: 111% | Activity [4]: 109% | Activity [5]: 87% | Activity [6]: 84% | Activity [7]: 99% | Activity [8]: 113% | Activity [9]: 105%

c1ccc2c(c1)[nH]c1c3cc[nH]c3ccc21
Activity [1]: 110% | Activity [2]: 72% | Activity [3]: 130% | Activity [4]: 111% | Activity [5]: 71% | Activity [6]: 94% | Activity [7]: 102% | Activity [8]: 116% | Activity [9]: 92%
